Test results reported in ChEMBL document CHEMBL1138619, “Autotaxin structure-activity relationships revealed through lysophosphatidylcholine analogs” (Bioorg Med Chem, 2009).

Columns and labels:
Format in all cases: cell-based
Design in all cases: scale not given: the % may be the effect or the level left
[1] = target: Autotaxin (Homo sapiens) (UniProt Q13822); test: Activity of human autotaxin in human […] cells assessed as effect on enzyme-mediated of FS3 hydrolysis at 1 uM
Outline: (§1)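 ATX source: serum-free conditioned medium from MDA-MB-435 cells (24-30 h), with 20% ethylene glycol added, concentrated ~10-fold and exchanged into 50 mM Tris pH 7.4. Assay: FS-3 substrate 1 μM final, fatty-acid-free BSA 30 μM, Tris pH 8 buffer with Mg2+, Ca2+, K+ and NaCl. Read fluorescence at ex 485/em 538 nm every 5 min. % inhibition vs vehicle at 1 h, after no-medium background subtraction; mean ± SD, ≥3 wells.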

[2] = target: Autotaxin (Homo sapiens) (UniProt Q13822); test: Activity of human autotaxin in human […] cells assessed as effect on enzyme-mediated of FS3 hydrolysis at 0.1 uM; outline: as §1
[3] = target: Autotaxin (Homo sapiens) (UniProt Q13822); test: Activity of human autotaxin in human […] cells assessed as effect on enzyme-mediated of FS3 hydrolysis at 10 uM; outline: as §1

Row | Activity [1] | Activity [2] | Activity [3] | Structure (SMILES)
1 | 23% | 90% | 2% | CCCCCCCCC/C=C/CCCCCCCC(=O)OC[C@@H](O)COP(=O)(O)O
2 | 96% | 110% | 44% | CCCCCCCCCCCCCCCCCCP(=O)([O-])OCC[N+](C)(C)C
3 | 89% | 93% | 74% | CCCCCCCCC/C=C/CCCCCCCOP(=O)([O-])NCC[N+](C)(C)C
4 | 86% | 92% | 44% | CCCCCCCCCCCCCCCCCCCOC[C@@H](O)COP(=O)([O-])OCC[N+](C)(C)C
5 | 99% | 111% | 59% | CCCCCCCCCCCCCCCCCCC(=O)OC[C@@H](O)COP(=O)([O-])OCC[N+](C)(C)C
6 | 59% | 105% | 8% | CCCCCCCC/C=C\CCCCCCCCOP(=O)([O-])OCC[N+](C)(C)C
7 | 97% | 102% | 66% | CCCCCCCCCCCCC(=O)OC[C@@H](O)COP(=O)([O-])OCC[N+](C)(C)C
8 | 96% | 97% | 89% | CCCCCCCCCCOC[C@H](O)COP(=O)([O-])CCC[N+](C)(C)C
9 | 74% | 89% | 36% | CCCCCCCCCCCCCCCCCCC(=O)OC[C@@H](O)COP(=O)(O)O
10 | 94% | 97% | 91% | CCCCCCCCCCCCCCCCOP(=O)([O-])CCC[N+](C)(C)C
11 | 82% | 83% | 72% | CCCCCCCCCCCCCCCCOC[C@@H](O)COP(=O)([O-])CCC[N+](C)(C)C
12 | 90% | 89% | 75% | CCCCCCCCCCCCCCOP(=O)([O-])NCC[N+](C)(C)C
13 | 77% | 78% | 68% | CCCCCCCCCCCCCCCCCCOC[C@H](O)COP(=O)([O-])CCC[N+](C)(C)C
14 | 112% | 110% | 91% | CCCCCCCCCCCCCCOP(=O)([O-])OCC[N+](C)(C)C
15 | 100% | 101% | 79% | CCCCCCCC/C=C\CCCCCCCCOP(=O)(O)OCC[N+](C)(C)C
16 | 89% | 100% | 49% | CCCCCCCCCCCCCCCCCOC[C@@H](O)COP(=O)([O-])OCC[N+](C)(C)C
17 | 86% | 82% | 76% | CCCCCCCCCCCCCCCCOC[C@H](O)COP(=O)([O-])CCC[N+](C)(C)C
18 | 116% | 114% | 102% | CCCCCCCCCCCCCCCCCCOP(=O)([O-])OCC[N+](C)(C)C

Row | Activity [1] | Activity [2] | Activity [3] | Structure (SMILES)
19 | 74% | 86% | 29% | CCCCCCCCCCCCCCCCCCOP(=O)([O-])NCC[N+](C)(C)C
20 | 95% | 98% | 87% | CCCCCCCCCCCCOC[C@H](O)COP(=O)([O-])CCC[N+](C)(C)C
21 | 95% | 101% | 103% | CCCCCCCCCCOC[C@@H](O)COP(=O)([O-])CCC[N+](C)(C)C
22 | 81% | 81% | 77% | CCCCCCCCCCCCCCCCOP(=O)([O-])NCC[N+](C)(C)C
23 | 113% | 114% | 92% | CCCCCCCCCCCCCCCCOP(=O)([O-])OCC[N+](C)(C)C
24 | 101% | 101% | 85% | CCCCCCCCCCC(=O)OC[C@@H](O)COP(=O)([O-])OCC[N+](C)(C)C
25 | 89% | 81% | 76% | CCCCCCCCCCCCCCCCCCOC[C@@H](O)COP(=O)([O-])CCC[N+](C)(C)C
26 | 80% | 72% | 36% | CCCCCCCCCCCCCCC(=O)OC[C@@H](O)COP(=O)([O-])OCC[N+](C)(C)C
27 | 89% | 109% | 36% | CCCCCCCCCCCCCCCCC(=O)OC[C@@H](O)COP(=O)([O-])OCC[N+](C)(C)C
28 | 49% | 74% | 5% | CCCCCCCCCCCCCCCCC(=O)OC[C@@H](O)COP(=O)(O)O
29 | 81% | 94% | 101% | CCCCCCCCC(=O)OC[C@@H](O)COP(=O)([O-])OCC[N+](C)(C)C
30 | 100% | 104% | 97% | CCCCCCC(=O)OC[C@@H](O)COP(=O)([O-])OCC[N+](C)(C)C
31 | 55% | 92% | 17% | CCCCCCCCC/C=C/CCCCCCCC(=O)OC[C@@H](O)COP(=O)([O-])OCC[N+](C)(C)C
32 | 95% | 97% | 80% | CCCCCCCCCCCCCCOC[C@H](O)COP(=O)([O-])CCC[N+](C)(C)C
33 | 90% | 94% | 71% | CCCCCCCCCCCCCCOP(=O)([O-])CCC[N+](C)(C)C
34 | 96% | 99% | 89% | CCCCCCCCCCCCOC[C@@H](O)COP(=O)([O-])CCC[N+](C)(C)C
35 | 85% | 98% | 76% | CCCCCCCCCCCCCCOC[C@@H](O)COP(=O)([O-])CCC[N+](C)(C)C
